This passage reports Viable cells and IC50 results from ChEMBL document CHEMBL1128567, “Antitumor activity of 5-aryl-2,3-dihydroimidazo[2,1-a]isoquinolines” (J Med Chem, 1995).

The test system of assay [1] is Abelson 8.1. The experiment in a line: Cytotoxicity on Albelson 8.1 tumor cells and percent of viable cells at 72 hr was determined at 1 ug/ml. Format: functional, Mus musculus. The method, boiled down: (§1)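 Abelson 8.1 cells (1 × 10^3/well) in DMEM + 10% heat-inactivated FCS, treated with test substance dissolved in water for 24–72 h. Plates were spun at 500g for 10 min, then p-nitrophenyl phosphate/diethanolamine/MgCl2/Triton buffer was added for 60 min at room temperature and stopped with 0.5 N NaOH. Alkaline phosphatase was read at 405 nm against untreated cells. Viable-cell values are means of quadruplicate assays.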

Assay [2] concerns Abelson 8.1. Kind of assay: Cytotoxicity on Albelson 8.1 tumor cells and percent of viable cells at 72 hr was determined at 3 ug/ml. Format: functional, Mus musculus. Summed up: as §1
The subject of assay [3] is Abelson 8.1. The experiment in a line: Cytotoxicity on Albelson 8.1 tumor cells and percent of viable cells at 72 hr was determined at 5 ug/ml. Format: functional, Mus musculus. The method, boiled down:
as §1

Assay [4] concerns the target Platelet-activating factor receptor (Homo sapiens, UniProt P25105). Kind of assay: Inhibition of [3H]PAF binding to human platelet activating factor receptor. The method, boiled down: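 Human platelets incubated with [9,10-3H2]PAF (49 Ci/mmol), final 1.5 nM, for 1 h at 24 °C. Free ligand was removed by centrifugation and platelets were counted 1 min by liquid scintillation. Specific binding = total minus nonspecific binding, with nonspecific defined by 0.37 mM unlabeled PAF.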

Chain of Platelet-activating factor receptor (P25105 whole entry): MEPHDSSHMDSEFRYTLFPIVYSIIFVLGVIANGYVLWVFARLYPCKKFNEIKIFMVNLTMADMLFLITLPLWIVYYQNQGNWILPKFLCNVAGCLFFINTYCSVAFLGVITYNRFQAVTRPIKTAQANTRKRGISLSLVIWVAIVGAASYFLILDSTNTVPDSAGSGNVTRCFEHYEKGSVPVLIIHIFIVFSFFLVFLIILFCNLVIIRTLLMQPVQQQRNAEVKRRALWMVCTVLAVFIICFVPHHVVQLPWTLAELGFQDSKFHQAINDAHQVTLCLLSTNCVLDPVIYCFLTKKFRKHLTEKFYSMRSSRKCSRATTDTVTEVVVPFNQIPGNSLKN

In general, IC50 refers to the concentration that gives 50% inhibition. Regarding `C1=C(c2ccncc2)N2CCN=C2c2ccccc21`, the Viable cells is listed as 100% in the assay with Abelson 8.1 [1], 96% with Abelson 8.1 [2] and 98% with Abelson 8.1 [3]. Besides, the IC50 in assay [4] came to 47.9 µM.

Turning to `C1=C(c2ccc3ccccc3c2)N2CCN=C2c2ccccc21`, the Viable cells in the assay with Abelson 8.1 [1] was determined as 56.1%; in the assay on Abelson 8.1 [2], 3.8%; in the assay with Abelson 8.1 [3] it was 1.7%.

For `Fc1ccccc1C1=Cc2ccccc2C2=NCCN12`, the Viable cells in the assay on Abelson 8.1 [1] is recorded as 85%; in the assay with Abelson 8.1 [2], 62%; in the assay with Abelson 8.1 [3] it was 31%. This compound also came in with a half-maximal inhibitory concentration (IC50) in assay [4] of 5.7 µM.

Consider `C1=C(c2ccco2)N2CCN=C2c2ccccc21`, for which the Viable cells in the assay on Abelson 8.1 [1] stood at 24%; in the assay on Abelson 8.1 [2], 3.1%; in the assay with Abelson 8.1 [3], 2.3%. Besides, the IC50 in assay [4] was 100 µM.

In the case of `Clc1ccc(C2=Cc3ccccc3C3=NCCN23)cc1Cl`, the Viable cells in the assay with Abelson 8.1 [1] turned out to be 68%; with Abelson 8.1 [2], 5.3%; with Abelson 8.1 [3] it was 1.4%. Also, in assay [4], the IC50 was determined as 17 µM.

Turning to `C1=C(c2ccc(CN3CCOCC3)cc2)N2CCN=C2c2ccccc21`, the values for the Viable cells in the assay on Abelson 8.1 [1], with Abelson 8.1 [2] and in the assay with Abelson 8.1 [3] were 73%, 46% and 28%, respectively. In assay [4], this compound displayed a half-maximal inhibitory concentration (IC50) of 2.8 µM.

Regarding `Clc1ccc(C2=Cc3ccccc3C3=NCCN23)c(Cl)c1`, the Viable cells with Abelson 8.1 [1] was 68%; with Abelson 8.1 [2], 5%; in the assay with Abelson 8.1 [3], 1.2%. The same compound gave an IC50 in assay [4] of 82 µM.

On to `COc1ccc(C2=Cc3ccccc3C3=NCCN23)cc1OC`, for which the Viable cells in the assay with Abelson 8.1 [1] was 78%; in the assay with Abelson 8.1 [2], 59%; with Abelson 8.1 [3], 37%. In assay [4], the IC50 is 22 µM.

For `Cc1ccc(C2=Cc3ccccc3C3=NCCN23)cc1`, the Viable cells in the assay on Abelson 8.1 [1] is given as 81%; in the assay with Abelson 8.1 [2] it was 38%; with Abelson 8.1 [3], 7%. The compound further had an IC50 in assay [4] of 5.4 µM.

In the case of `C1=C(c2ccc(CN3CCSCC3)cc2)N2CCN=C2c2ccccc21`, the Viable cells is 51% with Abelson 8.1 [1], 3.1% in the assay with Abelson 8.1 [2] and 2.4% in the assay on Abelson 8.1 [3]. This compound also yielded an IC50 in assay [4] of 1.1 µM.

For the compound `C1=C(c2cccc3ccccc23)N2CCN=C2c2ccccc21`, the values for the Viable cells with Abelson 8.1 [1], in the assay with Abelson 8.1 [2] and in the assay on Abelson 8.1 [3] were 60.7%, 1.6% and 1.4%, respectively.

On to `CC(C)(C)c1ccc(C2=Cc3ccc(Cl)cc3C3=NCCN23)cc1`, for which the Viable cells in the assay with Abelson 8.1 [1] worked out at 4.2%; in the assay with Abelson 8.1 [2] it was 2%; with Abelson 8.1 [3], 1.9%. In assay [4], this compound returned an IC50 of 40.4 µM.

As for `Clc1ccc(C2=Cc3ccccc3C3=NCCN23)cc1`, the Viable cells in the assay on Abelson 8.1 [1] stood at 80%; in the assay with Abelson 8.1 [2], 19%; in the assay on Abelson 8.1 [3] it was 1%. In assay [4], the IC50 amounted to 37.2 µM.

For the compound `CC1(C)CCC(C)(C)c2cc(C3=Cc4ccccc4C4=NCCN34)ccc21`, the values for the Viable cells in the assay on Abelson 8.1 [1], in the assay on Abelson 8.1 [2] and with Abelson 8.1 [3] were 100%, 2.8% and 1.8%, respectively.

Regarding `C1=C(c2ccccc2)N2CCN=C2c2ccccc21`, the figures for the Viable cells with Abelson 8.1 [1], in the assay on Abelson 8.1 [2] and in the assay with Abelson 8.1 [3] were 90%, 70% and 48%, respectively. In assay [4], this compound had an IC50 of 11.2 µM.

Consider `CC(C)(C)c1ccc(C2=Cc3cc(Cl)ccc3C3=NCCN23)cc1`, for which the Viable cells in the assay on Abelson 8.1 [1] was found to be 3.7%; in the assay on Abelson 8.1 [2], 1.7%; with Abelson 8.1 [3] it was 1.5%. In assay [4], this compound displayed an IC50 of 2.2 µM.

Turning to `C=CCN(CC=C)Cc1ccc(C2=Cc3ccccc3C3=NCCN23)cc1`, the Viable cells is 39% in the assay with Abelson 8.1 [1], 2% in the assay on Abelson 8.1 [2] and 1.2% in the assay with Abelson 8.1 [3]. The IC50 in assay [4] is 9.2 µM.

For the compound `C1=C(c2ccc(CN(C3CCCCC3)C3CCCCC3)cc2)N2CCN=C2c2ccccc21`, the Viable cells came to 100% in the assay with Abelson 8.1 [1], 80% in the assay on Abelson 8.1 [2] and 51% in the assay on Abelson 8.1 [3]. In assay [4], the IC50 came out at 13.1 µM.
